From ChEMBL document CHEMBL4052605, “Lissoclibadin 1, a Polysulfur Aromatic Alkaloid from the Indonesian Ascidian Lissoclinum cf. badium, Induces Caspase-Dependent Apoptosis in Human Colon Cancer Cells and Suppresses Tumor Growth in Nude Mice” (J Nat Prod, 2017)
pIC50: −log10 of the molar value.

Legend:
Format in all cases: functional, cell-based
HCT-15 = test: Antiproliferative activity against human HCT15 cells after 24 hrs by WST-1 assay; conditions: HCT-15, 24 h
How it was run: (§1)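 WST-1 viability assay. Cells seeded at 5 × 10^3 per well and grown 24 h, then given lissoclibadins at 0.1−40 μM (etoposide 1.0−100 μM) in triplicate for 24 h. WST-1 added and absorbance read 4 h later at 450 nm, background subtracted at 650 nm. Viability expressed as % of control; IC50 taken as 50% inhibition of viability. Three experiments, mean ± SD.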

HeLa S3 = test: Antiproliferative activity against human HeLaS3 cells after 24 hrs by WST-1 assay; conditions: HeLa S3, 24 h; how it was run: as §1
MCF7 = test: Antiproliferative activity against human MCF7 cells after 24 hrs by WST-1 assay; conditions: MCF7, 24 h; how it was run: as §1
NCI-H28 = test: Antiproliferative activity against human NCI-H28 cells after 24 hrs by WST-1 assay; conditions: NCI-H28, 24 h; how it was run: as §1

Row | SMILES | pIC50 (HCT-15) | pIC50 (HeLa S3) | pIC50 (MCF7) | pIC50 (NCI-H28)
1 | COc1c(OC)c2c(c(CCN(C)C)c1SC)SSc1c(CCN(C)C)c(SC)c(OC)c(OC)c1SSc1c(OC)c(OC)c(SC)c(CCN(C)C)c1SSc1c(CCN(C)C)c(SC)c(OC)c(OC)c1SS2 | 5.31 | 5.20 | 4.93 | 5.15
2 | COc1cc(CCN(C)C)c2c(c1O)SSc1c(CCN(C)C)cc(OC)c(O)c1SS2 [LISSOCLIBADIN 7] | 4.80 | 4.85 |  | 
3 | COc1cc(CCN(C)C)c2sc3c(O)c(OC)cc(CCN(C)C)c3ssc2c1O [LISSOCLIBADIN 4] | 4.76 | 4.75 |  | 
4 | COc1cc([C@@H]2c3cc4c(cc3[C@@H](O[C@@H]3O[C@@H]5CO[C@@H](C)O[C@H]5[C@H](O)[C@H]3O)[C@H]3COC(=O)[C@H]23)OCO4)cc(OC)c1O [ETOPOSIDE] | 4.71 | 4.37 |  | 
